Data from ChEMBL document CHEMBL1795201, “Substituted N-aryl-6-pyrimidinones: a new class of potent, selective, and orally active p38 MAP kinase inhibitors” (Bioorg Med Chem Lett, 2011).
Values after ≈ are worked out from the molar mass of the structure shown.

Tests used:
[1] = Lipophilicity, log P of the compound; type: physicochemical; conditions: octanol/water
[2] = Oral bioavailability in rat at 5 mg/kg administered as suspension; type: ADME, organism-based; conditions: in vivo
How it was run: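 Rats dosed orally at 5 mpk with compound given as a suspension; bioavailability reported as oral BA (suspension).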

[3] = Aqueous solubility of the compound in crystalline form at pH 6.5; type: physicochemical; conditions: aqueous medium
How it was run: (§1)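 Aqueous solubility measured at pH 6.5, expressed in µg/mL.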

[4] = Apparent permeability in human Caco2 cells; type: ADME, cell-based; conditions: Caco-2
[5] = Aqueous solubility of the compound in amorphous form at pH 6.5; type: physicochemical; how it was run: as §1
[6] = Metabolic stability in human liver microsomes at 2 uM after 45 mins by LC-MS analysis in presence of NADPH; type: ADME, Microsome; conditions: read-out: Stability
How it was run: (§2)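 Test compound at 2 μM incubated with liver microsomes (human or rat), NADPH and buffer at 37 °C for 45 min; samples processed by precipitation, then LC-MS measured percent parent compound remaining.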

[7] = Metabolic stability in rat liver microsomes at 2 uM after 45 mins by LC-MS analysis in presence of NADPH; type: ADME, Microsome; conditions: read-out: Stability; how it was run: as §2
[8] = Volume of distribution at steady state in dog at 1 mg/kg, iv; type: ADME, organism-based, Canis lupus familiaris; set-up: dose 1 mg/kg, route intravenous; conditions: in vivo, read-out: Vdss
[9] = Oral bioavailability in dog at 1 mg/kg; type: ADME, organism-based, Canis lupus familiaris; conditions: in vivo
[10] = Oral bioavailability in rat at 0.2 mg/kg; type: ADME, organism-based; conditions: in vivo
[11] = Volume of distribution at steady state in rat at 0.2 mg/kg, iv; type: ADME, organism-based; set-up: dose 0.2 mg/kg, route intravenous; conditions: in vivo, read-out: Vdss
[12] = Half life in dog at 1 mg/kg, iv; type: ADME, organism-based, Canis lupus familiaris; set-up: dose 1 mg/kg, route intravenous; conditions: in vivo
[13] = Clearance in rat at 0.2 mg/kg, iv; type: ADME, organism-based; set-up: dose 0.2 mg/kg, route intravenous; conditions: in vivo
[14] = Half life in rat at 0.2 mg/kg, iv; type: ADME, organism-based; set-up: dose 0.2 mg/kg, route intravenous; conditions: in vivo
[15] = Clearance in dog at 1 mg/kg, iv; type: ADME, organism-based, Canis lupus familiaris; set-up: dose 1 mg/kg, route intravenous; conditions: in vivo
[16] = aqueous medium, read-out: solubility

Row | SMILES | solubility [5, 16] | remaining at 0.75 h, 2 µM [6] | remaining at 0.75 h, 2 µM [7] | other results
1 | CNC(=O)c1ccc(C)c(-n2c(C)cc(OCc3ccc(F)cc3F)c(Br)c2=O)c1 [PH-797804] |  |  |  | logP [1]: 3.35; bioavailability [2]: 9.3%; solubility [3]: 10 µg/mL (≈ 21 µM); Papp [4]: 15.9 ×10⁻⁶ cm/s
2 | Cc1ccc(C(=O)NCCO)cc1-n1cnc(OCc2ccc(F)cc2F)c(C)c1=O | 28 µg/mL (≈ 65.2 µM) | 84% | 99% | 
3 | Cc1ccc(C(=O)NCCO)cc1-n1cnc(OCc2ccc(F)cc2F)c(Br)c1=O |  |  |  | solubility ([5]; buffer): Insoluble
4 | Cc1ccc(C(=O)NC[C@H](C)CO)cc1-n1cnc(OCc2ccc(F)cc2F)c(Cl)c1=O | 94 µg/mL (≈ 197 µM) | 96% | 85% | 
5 | Cc1ccc(C(=O)N[C@H](C)C(N)=O)cc1-n1cnc(OCc2ccc(F)cc2F)c(Cl)c1=O | 147 µg/mL (≈ 308 µM) | 77% | 72% | 
6 | Cc1ccc(C(=O)NC[C@@H](O)CO)cc1-n1cnc(OCc2ccc(F)cc2F)c(Cl)c1=O | 163 µg/mL (≈ 340 µM) | 97% | 100% | 
7 | CCc1c(OCc2ccc(F)cc2F)ncn(-c2cc(C(=O)NCCO)ccc2C)c1=O | 20 µg/mL (≈ 45.1 µM) | 76% | 92% | 
8 | Cc1ccc(C(=O)NCC(N)=O)cc1-n1cnc(OCc2ccc(F)cc2F)c(Cl)c1=O | 14 µg/mL (≈ 30.2 µM) | 100% | 100% | 
9 | Cc1ccc(C(=O)NCCO)cc1-n1cnc(OCc2ccc(F)cc2F)c(Cl)c1=O | 51 µg/mL (≈ 113 µM) | 99% | 97% | Vd [8]: 0.986 L/kg; bioavailability [9]: 67%; logP [1]: 1.65; bioavailability [10]: 99%; bioavailability [2]: 99%; Vd [11]: 1.32 L/kg; solubility [3]: 23 µg/mL (≈ 51.1 µM); half-life [12]: 522 min; Papp [4]: 7.99 ×10⁻⁶ cm/s; clearance [13]: 3.19 mL/min/kg; half-life [14]: 390 min; clearance [15]: 1.59 mL/min/kg
